One data set addresses T1, Thrombopoietin receptor (Homo sapiens, UniProt P40238).
T1 sequence (P40238 whole entry): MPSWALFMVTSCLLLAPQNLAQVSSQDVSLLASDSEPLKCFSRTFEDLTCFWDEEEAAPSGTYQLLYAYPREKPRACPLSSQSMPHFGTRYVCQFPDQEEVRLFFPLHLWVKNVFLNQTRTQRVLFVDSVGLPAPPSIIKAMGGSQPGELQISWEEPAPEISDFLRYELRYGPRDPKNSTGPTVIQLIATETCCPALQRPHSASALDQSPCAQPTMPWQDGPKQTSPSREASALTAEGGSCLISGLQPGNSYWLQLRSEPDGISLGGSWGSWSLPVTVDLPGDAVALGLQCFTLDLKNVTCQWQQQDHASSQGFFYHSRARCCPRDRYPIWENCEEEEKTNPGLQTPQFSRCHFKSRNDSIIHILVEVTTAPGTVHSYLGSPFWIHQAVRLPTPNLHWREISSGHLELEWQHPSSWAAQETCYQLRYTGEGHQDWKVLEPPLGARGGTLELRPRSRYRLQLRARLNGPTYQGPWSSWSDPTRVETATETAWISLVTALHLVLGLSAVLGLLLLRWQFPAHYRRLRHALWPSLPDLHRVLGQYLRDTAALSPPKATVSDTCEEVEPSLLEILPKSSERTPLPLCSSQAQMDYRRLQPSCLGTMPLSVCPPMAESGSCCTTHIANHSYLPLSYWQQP
Put plainly: Agonist activity at human TPOR expressed.

Data set [1] can be described thus: Cmax in rat at 5 mg/kg, po. The format is ADME, organism-based. Details: dose 5 mg/kg, route oral. The settings on record: in vivo. In a few lines: (§1)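 Test substances given as ethanolamine salts, orally at 5 mg/kg to rats. Plasma concentration–time profiles were used to derive apparent total plasma clearance (CLz/F), half-life, AUC0–t and peak plasma concentration (Cmax). Values are reported as mean ± spread.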

The nature of data set [2]: Apparent total plasma clearance in rat at 5 mg/kg, po. Particulars: read-out: CLt/F (converted). Format: ADME, organism-based. Set-up: dose 5 mg/kg, route oral. In outline:
as §1

Data set [3] is described as follows: AUC (0 to t) in rat at 5 mg/kg, po. Format: ADME, organism-based. Details: dose 5 mg/kg, route oral. Particulars: plasma. In outline:
as §1

The nature of data set [4]: Half life in rat at 5 mg/kg, po. The format is ADME, organism-based. The settings on record: in vivo. Set-up: dose 5 mg/kg, route oral. In outline:
as §1

Data set [5] deals with T2, Thrombopoietin receptor (Homo sapiens) (UniProt P40238).
T2 sequence (whole entry): T1 sequence (P40238 whole entry)
Put plainly: Agonist activity at human TPOR expressed in mouse BaF3 cells at 150 nM.

Data set [6] has as its target T2, Thrombopoietin receptor (Homo sapiens). Put plainly: Agonist activity at human TPOR expressed in mouse BaF3 cells at 300 nM.

These results are taken from ChEMBL document CHEMBL1255541, “Novel indoline-1- or 3,4-dihydroquinoline-1(2H)-substituted carbothiohydrazides as TPO receptor agonists” (Bioorg Med Chem Lett, 2010).

For the compound `CCNC(=O)c1ccc2c(c1)CCN2C(=S)NN/C(C)=C1\C(=O)N(c2ccc(C)c(C)c2)N=C1C`, the EC50 – broadly, the concentration giving half of the maximal effect – at Thrombopoietin receptor was 26 nM.

For `CC1=NN(c2ccc(C)c(C)c2)C(=O)/C1=C(/C)NNC(=O)N1CCc2cc(C(=O)O)ccc21`, in data set [1], the peak level (Cmax) was 859 ng/mL. Further, the CL/F in data set [2] was 113 mL/min/kg. The same compound had an EC50 at Thrombopoietin receptor of 42 nM. The AUC(0-t) (commonly exposure summed from dosing to a finite time, without extrapolation to infinity) in data set [3] came to 923 ng·h/mL. The half-life (commonly the time needed for the level to fall by half in the phase considered) in data set [4] is 1.86 h.

Take `C/C(NNC(=S)N1CCc2cc(C(=O)O)ccc21)=C1/C(=O)N(c2ccc3c(c2)CCC3)c2ccccc21`: the % activity vs 10 ng/ml TPO in data set [5] was determined as 14.3%; in data set [6], 75.8%.

At Thrombopoietin receptor, `CC1=NN(c2ccc(C)c(C)c2)C(=O)/C1=C(/C)NNC(=S)N1CCc2cc(C(=O)N3CCOCC3)ccc21` came in with an EC50 of 31 nM.

As for `C/C(NNC(=S)N1CCCc2cc(C(=O)O)ccc21)=C1/C(=O)N(c2ccc(C)cc2)c2ccccc21`, the % activity vs 10 ng/ml TPO came out at 47.3% in data set [5] and 101% in data set [6].

With `C/C(NNC(=S)N1CCc2cc(C(=O)O)ccc21)=C1/C(=O)N(c2ccc(C)cc2)c2ccccc21`, the % activity vs 10 ng/ml TPO in data set [5] was 47.8%; in data set [6], 107%.

Regarding `C/C(NNC(=S)N1CCc2cc(C(=O)O)ccc21)=C1/C(=O)N(c2ccc3c(c2)CCC3)c2ccc(F)cc21`, the results for the % activity vs 10 ng/ml TPO in data set [5] and in data set [6] were 3.2% and 10.6%, respectively.

`CC1=NN(c2ccc3c(c2)CCC3)C(=O)/C1=C(/C)NNC(=O)N1CCc2cc(C(=O)O)ccc21`: the Cmax (commonly the highest concentration seen after dosing) in data set [1] is 3550 ng/mL. The CL/F in data set [2] is 20.5 mL/min/kg. Moreover, on Thrombopoietin receptor, the EC50 amounted to 46 nM. Moreover, the AUC(0-t) in data set [3] came to 4460 ng·h/mL. The same compound had a half-life in data set [4] of 1.48 h.

At Thrombopoietin receptor, `CC1=NN(c2ccc3c(c2)CCC3)C(=O)/C1=C(/C)NNC(=S)N1CCc2cc(C(=O)O)ccc21` displayed an EC50 of 3 nM.

As for `C/C(NNC(=S)N1CCc2cc(C(=O)O)ccc21)=C1/C(=O)N(c2ccc(C)c(C)c2)c2ccccc21`, the % activity vs 10 ng/ml TPO amounted to 72.4% in data set [5] and 138% in data set [6].

With `C/C(NNC(=S)N1CCCc2cc(C(=O)O)ccc21)=C1/C(=O)N(c2ccc(C)c(C)c2)c2ccccc21`, the values for the % activity vs 10 ng/ml TPO in data set [5] and in data set [6] were 30.9% and 33.4%, respectively.

For the compound `CC1=NN(c2ccc(C)c(C)c2)C(=O)/C1=C(/C)NNC(=S)N1CCc2cc(C(=O)O)ccc21`, a half-maximal response at Thrombopoietin receptor (EC50) required 6 nM.

Turning to `CNC(=O)c1ccc2c(c1)CCN2C(=S)NN/C(C)=C1\C(=O)N(c2ccc(C)c(C)c2)N=C1C`, the EC50 at Thrombopoietin receptor was 22 nM.

`CC1=NN(c2ccc3c(c2)CCC3)C(=O)/C1=C(/C)NNC(=S)N1CCCc2cc(C(=O)O)ccc21` returned an EC50 on Thrombopoietin receptor of 35 nM.

Take `C/C(NNC(=S)N1CCc2cc(C(=O)O)ccc21)=C1/C(=O)N(c2ccc(C)cc2)c2ccc(F)cc21`: the % activity vs 10 ng/ml TPO in data set [5] turned out to be 78.1%; in data set [6] it was 122%.

Consider `CC1=NN(c2ccc(C)c(C)c2)C(=O)/C1=C(/C)NNC(=S)N1CCCc2cc(C(=O)O)ccc21`, for which the EC50 on Thrombopoietin receptor came out at 64 nM.
